One experiment deals with HEK293. As to the kind of experiment: In vitro cytotoxicity against HEK293 cells assessed as growth inhibition by MTT assay. As to conditions: Homo sapiens. It is filed as cell-based. In short, it runs like this: (§1)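 Human tumour lines A549 (alveolar adenocarcinoma), HeLa (cervical), MDA-MB-231 and MCF7 (breast adenocarcinoma), plus normal embryonic kidney HEK293, all ATCC-sourced, grown in 96-well plates. Growth inhibition read as cell-mediated reduction of tetrazolium salt (MTT) to formazan, with doxorubicin as standard. IC50 (µM) calculated from absorbance dose-response curves.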
(In general: Formazan colour is commonly taken as a measure of viable cells.)

The test system of a further experiment is HeLa. Put plainly: In vitro cytotoxicity against human HeLa cells assessed as growth inhibition by MTT assay. It is filed as functional, cell-based. The method in brief:
as §1

The subject of a further experiment is A549. Put plainly: In vitro cytotoxicity against human A549 cells assessed as growth inhibition by MTT assay. It is filed as functional, cell-based. In short, it runs like this:
as §1

A further experiment has as its system MCF7. Put plainly: In vitro cytotoxicity against human MCF7 cells assessed as growth inhibition by MTT assay. The format is functional, cell-based. In short, it runs like this: as §1
Another experiment has as its system MDA-MB-231. Put plainly: In vitro cytotoxicity against human MDA-MB-231 cells assessed as growth inhibition by MTT assay. The format is functional, cell-based. In short, it runs like this: as §1

The IC50 is the point on the concentration scale where inhibition reaches its midpoint. As to `O=c1oc2ccccc2c2c1CCCc1ccccc1-2`, the IC50 in the experiment with HEK293 was greater than 200 µM; with HeLa, 14.1 µM; in the experiment on A549, 3.35 µM; in the experiment on MCF7 it was 9.63 µM; with MDA-MB-231, 16.8 µM.
For the molecule `Cc1cc2c(cc1C)-c1c(c(=O)oc3ccc(Cl)cc13)CCC2`, the IC50 was greater than 200 µM in the experiment on HEK293; 12.7 µM in the experiment on HeLa; 10.8 µM with A549; 15.8 µM in the experiment on MCF7; 13.3 µM with MDA-MB-231.
On to `COc1cc2c(cc1OC)-c1c(c(=O)oc3ccccc13)CCC2`, for which the IC50 was greater than 200 µM in the experiment with HEK293; 6.72 µM with HeLa; greater than 200 µM in the experiment with A549; greater than 200 µM in the experiment with MCF7; 4.87 µM with MDA-MB-231.
As to `COc1cccc2c1C(=O)c1c(O)c3c(c(O)c1C2=O)C[C@@](O)(C(=O)CO)C[C@@H]3O[C@H]1C[C@H](N)[C@H](O)[C@H](C)O1` [DOXORUBICIN], the IC50 with HEK293 was greater than 200 µM.

The record behind these values is ChEMBL document CHEMBL3232834, “Synthesis of novel building blocks of benzosuberone bearing coumarin moieties and their evaluation as potential anticancer agents” (Eur J Med Chem, 2014).
